Active and inactive are the calls of the source. No cut-off for these calls is given here.
Key:
Diaporthe ampelina [1] = assay: Antifungal activity against Diaporthe ampelina assessed as growth inhibition at 30 to 300 uM after 120 hr by microplate photometric analysis; assay type: functional, organism-based
Procedure, shortened: (§1)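 Phomopsis conidia, from strawberry or grape isolates grown 7–10 days on PDA, were tested in RPMI/0.165 M MOPS (pH 7) microtiter wells. Ethanol stocks were diluted to final 30, 100 and 300 µM, with duplicate wells and compound-only blanks. Incubation was at 24 ± 2 °C under a 12-h photoperiod, with A620 read at 120 h because germination is slow. Results are % change versus untreated conidia controls, run twice in time (n = 4).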

[2] = system: Colletotrichum gloeosporioides; assay: Stimulation of Colletotrichum gloeosporioides growth at 30 to 300 uM after 48 hr by microplate photometric analysis; assay type: functional, organism-based
Procedure, shortened: (§2)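 Conidia came from 7–10-day PDA cultures (24 ± 2 °C, 12-h photoperiod) and were filtered and adjusted photometrically to 1.0 × 10^6/mL. B. cinerea was isolated from grape, C. gloeosporioides from strawberry and F. oxysporum from orchid. Growth was run in MOPS-buffered RPMI (0.165 M, pH 7) at final 30, 100 or 300 µM from 120 mM ethanol stocks, with duplicate wells, and read as A620 at 48 h. Results are % of untreated growth.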

Colletotrichum acutatum [3] = assay: Stimulation of Colletotrichum acutatum growth at 30 uM after 48 hr by microplate photometric analysis; assay type: functional
Procedure, shortened: (§3)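 96-well broth microdilution on conidia from 7–10-day PDA cultures of isolates from strawberry, grape or orchid. Conidia were in RPMI buffered with 0.165 M MOPS (pH 7). Ethanol stocks were diluted to final 30, 100 and 300 µM, with duplicate wells and compound-only blanks. Plates were incubated at 24 ± 2 °C under a 12-h photoperiod and read at A620 after 48 h. Results are % change versus untreated conidia controls, split-plot design run twice (n = 4).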

Phomopsis obscurans [4] = assay: Antifungal activity against Phomopsis obscurans assessed as growth inhibition at 30 uM after 120 hr by microplate photometric analysis; assay type: functional; settings: Paraphomopsis obscurans, read-out: GI; procedure, shortened: as §1
Fusarium solani = assay: Fungistatic activity against Fusarium solani assessed as growth inhibition; assay type: functional, organism-based
Botrytis cinerea [5] = assay: Antifungal activity against Botryotinia fuckeliana assessed as growth inhibition at 30 to 300 uM after 48 hr by microplate photometric analysis; assay type: functional, organism-based; procedure, shortened: as §3
Colletotrichum acutatum [6] = assay: Antifungal activity against Colletotrichum acutatum assessed as growth inhibition at 300 uM after 48 hr by microplate photometric analysis; assay type: functional; settings: read-out: GI; procedure, shortened: as §3
Phomopsis obscurans [7] = assay: Antifungal activity against Phomopsis obscurans assessed as growth inhibition at 30 to 300 uM after 120 hr by microplate photometric analysis; assay type: functional, organism-based; settings: Paraphomopsis obscurans; procedure, shortened: as §1
Diaporthe ampelina [8] = assay: Antifungal activity against Diaporthe ampelina assessed as growth inhibition at 300 uM after 120 hr by microplate photometric analysis; assay type: functional; settings: read-out: GI; procedure, shortened: as §1
Fusarium oxysporum [9] = assay: Antifungal activity against Fusarium oxysporum assessed as growth inhibition at 300 uM after 48 hr by microplate photometric analysis; assay type: functional; settings: read-out: GI; procedure, shortened: as §3
Colletotrichum fragariae [10] = assay: Antifungal activity against Colletotrichum fragariae assessed as growth inhibition at 30 to 300 uM after 48 hr by microplate photometric analysis; assay type: functional; procedure, shortened: as §3
[11] = system: Colletotrichum gloeosporioides; assay: Antifungal activity against Colletotrichum gloeosporioides assessed as growth inhibition at 300 uM after 48 hr by microplate photometric analysis; assay type: functional; settings: read-out: GI; procedure, shortened: as §3
Phomopsis obscurans [12] = assay: Stimulation of Phomopsis obscurans growth at 30 to 300 uM after 120 hr by microplate photometric analysis; assay type: functional, organism-based; settings: Paraphomopsis obscurans; procedure, shortened: as §1
Botrytis cinerea [13] = assay: Stimulation of Botryotinia fuckeliana growth at 30 to 300 uM after 48 hr by microplate photometric analysis; assay type: functional, organism-based; procedure, shortened: as §3
Diaporthe ampelina [14] = assay: Stimulation of Diaporthe ampelina growth at 30 to 300 uM after 120 hr by microplate photometric analysis; assay type: functional, organism-based
Procedure, shortened: (§4)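 P. viticola was isolated from grape, and its conidia were harvested from 7–10-day PDA cultures, filtered and adjusted photometrically to 1.0 × 10^6/mL. Growth was run in RPMI broth buffered with 0.165 M MOPS (pH 7) at final 30, 100 or 300 µM (120 mM stocks in 95% ethanol), with duplicate wells, at 24 ± 2 °C under a 12-h photoperiod. A620 was read at 120 h and expressed relative to untreated conidia controls.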

Botrytis cinerea [15] = assay: Antifungal activity against Botryotinia fuckeliana assessed as growth inhibition at 300 uM after 48 hr by microplate photometric analysis; assay type: functional, organism-based; procedure, shortened: as §2
Fusarium oxysporum [16] = assay: Stimulation of Fusarium oxysporum growth at 30 uM after 48 hr by microplate photometric analysis; assay type: functional, organism-based; procedure, shortened: as §2
Botrytis cinerea [17] = assay: Stimulation of Botryotinia fuckeliana growth at 30 uM after 48 hr by microplate photometric analysis; assay type: functional, organism-based; procedure, shortened: as §2
Colletotrichum fragariae [18] = assay: Antifungal activity against Colletotrichum fragariae assessed as growth inhibition at 300 uM after 48 hr by microplate photometric analysis; assay type: functional; settings: read-out: GI; procedure, shortened: as §3
[19] = system: Colletotrichum gloeosporioides; assay: Antifungal activity against Colletotrichum gloeosporioides assessed as growth inhibition at 100 uM after 48 hr by microplate photometric analysis; assay type: functional; settings: read-out: GI; procedure, shortened: as §3
Diaporthe ampelina [20] = assay: Antifungal activity against Diaporthe ampelina assessed as growth inhibition at 30 uM after 120 hr by microplate photometric analysis; assay type: functional, organism-based; procedure, shortened: as §4
Phomopsis obscurans [21] = assay: Antifungal activity against Phomopsis obscurans assessed as growth inhibition at 300 uM after 120 hr by microplate photometric analysis; assay type: functional; settings: Paraphomopsis obscurans; for inhibition of growth at 300 µM: read-out: GI; procedure, shortened: as §1
Phomopsis obscurans [22] = assay: Antifungal activity against Phomopsis obscurans assessed as growth inhibition at 100 uM after 120 hr by microplate photometric analysis; assay type: functional; settings: Paraphomopsis obscurans, read-out: GI; procedure, shortened: as §1

With COc1c2ccoc2cc2oc(=O)ccc12 [BERGAPTEN] as the compound, how does the “growth inhibition (GI)” value (Diaporthe ampelina [1]) read?
Its value is “Active”.

And the Activity [2]?
Its Activity is “Active”.

What about the Activity (Colletotrichum acutatum [3]) of the same compound?
Its Activity is 15%.

And the inhibition of growth at 30 µM (Phomopsis obscurans [4])?
The inhibition of growth at 30 µM was 80%.

What about the IC50 (Fusarium solani) of the same compound?
The IC50 was 27.7 µM.

Which results are given for CCCCNC(=O)n1c(NC(=O)OC)nc2ccccc21 [BENOMYL]?
growth inhibition (GI) (Botrytis cinerea [5]): Active; inhibition of growth at 300 µM (Colletotrichum acutatum [6]): 33%; growth inhibition (GI) (Phomopsis obscurans [7]): Active; inhibition of growth at 300 µM (Diaporthe ampelina [8]): 57%; inhibition of growth at 300 µM (Fusarium oxysporum [9]): 77%; growth inhibition (GI) (Colletotrichum fragariae [10]): 76%; inhibition of growth at 300 µM [11]: 66%

With O=c1ccc2ccc(O)cc2o1 [UMBELLIFERONE] as the compound, how does the Activity (Phomopsis obscurans [12]) read?
The Activity was “Active”.

What about the Activity [2] of the same compound?
The Activity was “Active”.

And the Activity (Colletotrichum acutatum [3])?
Its Activity is 15%.

And the Activity (Botrytis cinerea [13])?
The Activity was “Active”.

And the Activity (Diaporthe ampelina [14])?
Its Activity is “Active”.

With COc1ccc2ccc(=O)oc2c1 [HERNIARIN] as the compound, how does the Activity [2] read?
Its Activity is “Active”.

And the “growth inhibition (GI)” value (Botrytis cinerea [15])?
Its value is “Active”.

And the Activity (Colletotrichum acutatum [3])?
Its Activity is 15%.

What about the Activity (Fusarium oxysporum [16]) of the same compound?
The Activity was “Active”.

What about the Activity (Botrytis cinerea [17]) of the same compound?
The Activity was “Active”.

And the Activity (Diaporthe ampelina [14])?
Its Activity is “Active”.

And the inhibition of growth at 300 µM (Colletotrichum fragariae [18])?
The inhibition of growth at 300 µM was 21%.

Cn1c(CCCCCCc2ccc3c(c2)OCO3)cc(=O)c2ccccc21 was tested. Which “growth inhibition (GI)” value (Botrytis cinerea [5]) did it give?
Its value is “Active”.

What about the inhibition of growth at 300 µM (Colletotrichum acutatum [6]) of the same compound?
The inhibition of growth at 300 µM was 57%.

And the inhibition of growth at 30 µM (Phomopsis obscurans [4])?
The inhibition of growth at 30 µM was 100%.

And the inhibition of growth at 100 µM [19]?
The inhibition of growth at 100 µM was 67.7%.

What about the “growth inhibition (GI)” value (Diaporthe ampelina [20]) of the same compound?
The value was “Active”.

And the “growth inhibition (GI)” value (Colletotrichum fragariae [10])?
The value was “Active”.

Which “growth inhibition (GI)” value (Phomopsis obscurans [21]) does the source give for CCCCCCCCCc1cc(=O)c2ccccc2[nH]1 here?
Its value is “inactive”.

And the inhibition of growth at 300 µM (Colletotrichum acutatum [6])?
Its inhibition of growth at 300 µM is 50%.

What about the inhibition of growth at 100 µM (Phomopsis obscurans [22]) of the same compound?
The inhibition of growth at 100 µM was 100%.

And the inhibition of growth at 300 µM (Fusarium oxysporum [9])?
The inhibition of growth at 300 µM was 37%.

What about the Activity (Botrytis cinerea [17]) of the same compound?
Its Activity is “Active”.

What about the “growth inhibition (GI)” value (Diaporthe ampelina [20]) of the same compound?
The value was “Active”.

And the “growth inhibition (GI)” value (Colletotrichum fragariae [10])?
The value was “Active”.

With Cn1c(-c2ccc3c(c2)OCO3)cc(=O)c2ccccc21 [GRAVEOLINE] as the compound, how does the inhibition of growth at 100 µM (Phomopsis obscurans [22]) read?
The inhibition of growth at 100 µM was 100%.

And the inhibition of growth at 300 µM (Fusarium oxysporum [9])?
The inhibition of growth at 300 µM was 44%.

And the Activity (Botrytis cinerea [17])?
Its Activity is “Active”.

And the Activity (Diaporthe ampelina [14])?
The Activity was “Active”.

And the “growth inhibition (GI)” value (Colletotrichum fragariae [10])?
Its value is “Active”.

How did the Activity (Phomopsis obscurans [12]) turn out when O=c1cc(O)c2ccccc2o1 [4-HYDROXYCOUMARINS] was run?
The Activity was “Active”.

And the Activity [2]?
The Activity was “Active”.

What about the Activity (Colletotrichum acutatum [3]) of the same compound?
Its Activity is 15%.

And the Activity (Botrytis cinerea [13])?
The Activity was “Active”.

What about the Activity (Diaporthe ampelina [14]) of the same compound?
The Activity was “Active”.

For COc1c2occc2cc2ccc(=O)oc12 [METHOXSALEN], which “growth inhibition (GI)” value (Diaporthe ampelina [1]) is on record?
The value was “Active”.

And the inhibition of growth at 300 µM (Phomopsis obscurans [21])?
The inhibition of growth at 300 µM was 100%.

And the Activity [2]?
Its Activity is “Active”.

And the “growth inhibition (GI)” value (Botrytis cinerea [15])?
The value was “Active”.

And the Activity (Colletotrichum acutatum [3])?
Its Activity is 15%.

And the inhibition of growth at 30 µM (Phomopsis obscurans [4])?
Its inhibition of growth at 30 µM is 80%.

What about the inhibition of growth at 300 µM (Fusarium oxysporum [9]) of the same compound?
Its inhibition of growth at 300 µM is 50%.

What about the inhibition of growth at 300 µM (Colletotrichum fragariae [18]) of the same compound?
Its inhibition of growth at 300 µM is 29%.

And the IC50 (Fusarium solani)?
The IC50 was 125 µM.

COc1cc2nc3occc3c(OC)c2cc1OC [KOKUSAGININE] was tested. Which inhibition of growth at 300 µM (Phomopsis obscurans [21]) did it give?
Its inhibition of growth at 300 µM is 100%.

What about the inhibition of growth at 30 µM (Phomopsis obscurans [4]) of the same compound?
Its inhibition of growth at 30 µM is 80%.

What about the “growth inhibition (GI)” value (Diaporthe ampelina [20]) of the same compound?
Its value is “Active”.

And the “growth inhibition (GI)” value (Colletotrichum fragariae [10])?
Its value is “Active”.

And the inhibition of growth at 300 µM [11]?
The inhibition of growth at 300 µM was 50%.

O=c1cc(CCCCc2ccc3c(c2)OCO3)[nH]c2ccccc12 was tested. Which “growth inhibition (GI)” value (Botrytis cinerea [15]) did it give?
The value was “Active”.

What about the inhibition of growth at 30 µM (Phomopsis obscurans [4]) of the same compound?
Its inhibition of growth at 30 µM is 100%.

And the “growth inhibition (GI)” value (Diaporthe ampelina [20])?
The value was “Active”.

Which “growth inhibition (GI)” value (Diaporthe ampelina [1]) does the source give for O=C1C2CC=CCC2C(=O)N1SC(Cl)(Cl)Cl (configuration not stated) [CAPTAN] here?
The value was “Active”.

And the “growth inhibition (GI)” value (Phomopsis obscurans [7])?
Its value is “Active”.

What about the inhibition of growth at 300 µM (Fusarium oxysporum [9]) of the same compound?
Its inhibition of growth at 300 µM is 100%.
